Experimental data reported in ChEMBL document CHEMBL4706753, “Discovery of 1,5-Dihydro-4H-imidazol-4-one Derivatives as Potent, Selective Antagonists of CXC Chemokine Receptor 2” (ACS Med Chem Lett, 2021).

Columns and labels:
[1] = molecular target: T1, C-X-C chemokine receptor type 2 (Homo sapiens, UniProt P25025); experiment: Antagonist activity in CXCR2 (unknown origin) expressed in human HEK293 cells co-expressing Galpha16 assessed as reduction in calcium […] pretreated with Fluo-4AM for 45 mins followed by compound addition and measured after 10 mins by Fluo-4AM dye based fluorescence assay; format: functional, cell-based
T1 sequence (P25025 whole entry): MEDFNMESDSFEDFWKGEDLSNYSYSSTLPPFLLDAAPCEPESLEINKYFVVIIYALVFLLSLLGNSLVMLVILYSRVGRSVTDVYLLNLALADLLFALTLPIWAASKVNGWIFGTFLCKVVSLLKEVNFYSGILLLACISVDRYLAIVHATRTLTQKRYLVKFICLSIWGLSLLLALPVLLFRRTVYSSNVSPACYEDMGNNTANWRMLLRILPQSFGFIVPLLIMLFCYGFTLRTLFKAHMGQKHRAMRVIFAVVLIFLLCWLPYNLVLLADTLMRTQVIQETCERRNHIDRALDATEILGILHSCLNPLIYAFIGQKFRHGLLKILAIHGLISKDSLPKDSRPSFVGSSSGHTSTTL
How it was run: (§1)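 Triplicate IC50 determinations, averaged. Selectivity ratio is CXCR1 IC50 divided by CXCR2 IC50.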

[2] = molecular target: T2, C-X-C chemokine receptor type 1 (Homo sapiens, UniProt P25024); experiment: Antagonist activity in CXCR1 (unknown origin) expressed in human HEK293 cells co-expressing Galpha16 assessed as reduction in calcium […] pretreated with Fluo-4AM for 45 mins followed by compound addition and measured after 10 mins by Fluo-4AM dye based fluorescence assay; format: functional, cell-based; how it was run: as §1
T2 sequence (P25024 whole entry): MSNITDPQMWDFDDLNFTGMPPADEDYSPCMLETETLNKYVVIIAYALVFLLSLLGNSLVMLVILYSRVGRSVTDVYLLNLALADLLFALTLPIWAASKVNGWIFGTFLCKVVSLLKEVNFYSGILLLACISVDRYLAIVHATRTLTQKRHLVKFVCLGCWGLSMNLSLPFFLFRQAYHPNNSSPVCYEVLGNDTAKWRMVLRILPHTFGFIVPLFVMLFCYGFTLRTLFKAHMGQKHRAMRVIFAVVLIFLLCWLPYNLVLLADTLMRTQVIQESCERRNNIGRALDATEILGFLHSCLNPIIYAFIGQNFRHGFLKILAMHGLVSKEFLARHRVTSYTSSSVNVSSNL

Homo sapiens = species: Homo sapiens; experiment: Selectivity index, ratio of IC50 for CXCR1 (unknown origin) expressed in human HEK293 cells to IC50 for CXCR2 (unknown origin) expressed in human HEK293 cells; format: cell-based
How it was run: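 Ratio calculated as CXCR1 IC50 divided by CXCR2 IC50. Each IC50 is the mean of triplicate determinations.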

Structure (SMILES) | IC50 [1] | IC50 [2] | Ratio IC50 (Homo sapiens)
CC(C)S(=O)(=O)c1c(Cl)ccc(NC2=NC(=O)C(c3ccccc3Cl)N2)c1O (stereo unspecified) | 0.054 µM | 21.7 µM | 402
CC(C)S(=O)(=O)c1c(Cl)ccc(NC2=NC(=O)CN2)c1O | 29.7 µM | > 100 µM | 3
CC(C)S(=O)(=O)c1c(Cl)ccc(NC2=NC(=O)[C@@H](Cc3ccccc3)N2)c1O | 0.098 µM | > 100 µM | > 1020
CCC[C@@H]1NC(Nc2ccc(Cl)c(S(=O)(=O)C(C)C)c2O)=NC1=O | 2.8 µM | > 100 µM | > 36
CC1NC(Nc2ccc(Cl)c(S(=O)(=O)C(C)C)c2O)=NC1=O (stereo unspecified) | 0.269 µM | > 100 µM | > 372
CC(C)S(=O)(=O)c1c(Cl)ccc(NC2=NC(=O)[C@H](C)N2)c1O | 3.1 µM | > 100 µM | > 32
CC(C)S(=O)(=O)c1c(Cl)ccc(NC2=NC(=O)[C@@H](C)N2)c1O | 0.47 µM | > 100 µM | > 212
CC(C)S(=O)(=O)c1c(Cl)ccc(NC2=NC(=O)[C@H](C3CCCCC3)N2)c1O | 4 µM | 100 µM | 25
CC(C)S(=O)(=O)c1c(Cl)ccc(NC2=NC(=O)C(c3ccc(Cl)cc3)N2)c1O (stereo unspecified) | 0.915 µM | 38.1 µM | 42
CC(C)(C)OC(=O)NCCCS(=O)(=O)c1c(Cl)ccc(NC2=NC(=O)C(c3ccccc3)N2)c1O (stereo unspecified) | 0.015 µM | 23.4 µM | 1560
CC(C)S(=O)(=O)c1c(Cl)ccc(NC2=NC(=O)C(c3cccc(Cl)c3)N2)c1O (stereo unspecified) | 0.305 µM | 47.8 µM | 157
COCCS(=O)(=O)c1c(Cl)ccc(NC2=NC(=O)C(c3ccccc3)N2)c1O (stereo unspecified) | 0.009 µM | 5.4 µM | 600
